# ChEMBL document CHEMBL3108700, “Designing anti-inflammatory drugs from parasitic worms: a synthetic small molecule analogue of the Acanthocheilonema viteae product ES-62 prevents development of collagen-induced arthritis” (J Med Chem, 2013)
# Active and inactive are the calls of the source. No rule for the calls is given here.
# Key:
# [1] = target: T1, Toll-like receptor 9 (Mus musculus) (UniProt Q9EQU3); test: Inhibition of TLR9 in BALB/c mouse BMDM assessed as downregulation of CpG-stimulated IL-6 level at 5 ug/ml preincubated for 18 hrs followed by CpG challenge measured after 24 hrs by ELISA relative to control
# T1 sequence (whole entry): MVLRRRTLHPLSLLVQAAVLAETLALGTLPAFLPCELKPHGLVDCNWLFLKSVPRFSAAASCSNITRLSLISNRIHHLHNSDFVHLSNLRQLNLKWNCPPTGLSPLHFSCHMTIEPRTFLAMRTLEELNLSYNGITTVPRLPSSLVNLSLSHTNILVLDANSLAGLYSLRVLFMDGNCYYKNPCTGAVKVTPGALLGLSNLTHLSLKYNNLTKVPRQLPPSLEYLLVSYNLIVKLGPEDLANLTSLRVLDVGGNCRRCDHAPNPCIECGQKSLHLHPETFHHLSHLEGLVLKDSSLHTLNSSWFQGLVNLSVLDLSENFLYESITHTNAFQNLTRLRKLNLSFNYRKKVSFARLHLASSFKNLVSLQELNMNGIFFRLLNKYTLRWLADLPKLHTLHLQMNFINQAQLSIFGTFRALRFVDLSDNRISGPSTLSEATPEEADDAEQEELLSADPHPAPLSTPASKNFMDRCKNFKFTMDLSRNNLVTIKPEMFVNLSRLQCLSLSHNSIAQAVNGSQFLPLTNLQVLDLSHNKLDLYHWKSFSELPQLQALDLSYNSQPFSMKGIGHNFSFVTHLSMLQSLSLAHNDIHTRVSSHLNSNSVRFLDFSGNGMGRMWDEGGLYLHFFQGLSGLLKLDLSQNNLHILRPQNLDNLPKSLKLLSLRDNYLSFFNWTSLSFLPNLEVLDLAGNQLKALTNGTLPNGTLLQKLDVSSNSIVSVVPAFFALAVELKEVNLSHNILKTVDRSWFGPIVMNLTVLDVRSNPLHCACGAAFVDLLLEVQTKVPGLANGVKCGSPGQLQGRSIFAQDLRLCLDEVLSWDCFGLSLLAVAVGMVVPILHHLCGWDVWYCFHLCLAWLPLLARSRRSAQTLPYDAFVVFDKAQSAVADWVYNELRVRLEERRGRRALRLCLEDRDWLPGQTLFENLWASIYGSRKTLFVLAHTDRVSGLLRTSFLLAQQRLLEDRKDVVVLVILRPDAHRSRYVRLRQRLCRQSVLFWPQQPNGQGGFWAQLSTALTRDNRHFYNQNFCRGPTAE
# Procedure, shortened: (§1)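 BALB/c male bone marrow macrophages were differentiated 7 days with L929 supernatant (≥99% CD11b+/F4/80+). Cells were plated at 2 × 10^5/well in triplicate, rested overnight, and given compounds at 5 μg/mL for 18 h. They were then stimulated with 100 ng/mL S. minnesota LPS, 10 ng/mL Pam3CSK4 (BLP) or 0.01 μM CpG for 24 h. Supernatant IL-12p40 and IL-6 were measured by ELISA (sensitivity 16 pg/mL).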
# [2] = target: T1, Toll-like receptor 9 (Mus musculus); test: Inhibition of TLR9 in BALB/c mouse BMDM assessed as downregulation of CpG-stimulated IL-12p40 level at 5 ug/ml preincubated for 18 hrs followed by CpG challenge measured after 24 hrs by ELISA relative to control; procedure, shortened: as §1
# TLR2/TLR6 (Mus musculus) [3] = target: T2, TLR2/TLR6 (Mus musculus) (UniProt Q9QUN7+Q9EPW9); test: Inhibition of TLR2/6 in BALB/c mouse BMDM assessed as downregulation of BLP-stimulated IL-6 level at 5 ug/ml preincubated for 18 hrs followed by BLP challenge measured after 24 hrs by ELISA relative to control; type: protein-complex assay; procedure, shortened: as §1
# TLR2/TLR6 (Mus musculus) [4] = target: T2, TLR2/TLR6 (Mus musculus); test: Inhibition of TLR2/6 in BALB/c mouse BMDM assessed as downregulation of BLP-stimulated IL-12p40 level at 5 ug/ml preincubated for 18 hrs followed by BLP challenge measured after 24 hrs by ELISA relative to control; type: protein-complex assay; procedure, shortened: as §1
# [5] = target: T3, Toll-like receptor 4 (Mus musculus) (UniProt Q9QUK6); test: Inhibition of TLR4 in BALB/c mouse BMDM assessed as downregulation of LPS-stimulated IL-6 level at 5 ug/ml preincubated for 18 hrs followed by LPS challenge measured after 24 hrs by ELISA relative to control; procedure, shortened: as §1
# T3 sequence (whole entry): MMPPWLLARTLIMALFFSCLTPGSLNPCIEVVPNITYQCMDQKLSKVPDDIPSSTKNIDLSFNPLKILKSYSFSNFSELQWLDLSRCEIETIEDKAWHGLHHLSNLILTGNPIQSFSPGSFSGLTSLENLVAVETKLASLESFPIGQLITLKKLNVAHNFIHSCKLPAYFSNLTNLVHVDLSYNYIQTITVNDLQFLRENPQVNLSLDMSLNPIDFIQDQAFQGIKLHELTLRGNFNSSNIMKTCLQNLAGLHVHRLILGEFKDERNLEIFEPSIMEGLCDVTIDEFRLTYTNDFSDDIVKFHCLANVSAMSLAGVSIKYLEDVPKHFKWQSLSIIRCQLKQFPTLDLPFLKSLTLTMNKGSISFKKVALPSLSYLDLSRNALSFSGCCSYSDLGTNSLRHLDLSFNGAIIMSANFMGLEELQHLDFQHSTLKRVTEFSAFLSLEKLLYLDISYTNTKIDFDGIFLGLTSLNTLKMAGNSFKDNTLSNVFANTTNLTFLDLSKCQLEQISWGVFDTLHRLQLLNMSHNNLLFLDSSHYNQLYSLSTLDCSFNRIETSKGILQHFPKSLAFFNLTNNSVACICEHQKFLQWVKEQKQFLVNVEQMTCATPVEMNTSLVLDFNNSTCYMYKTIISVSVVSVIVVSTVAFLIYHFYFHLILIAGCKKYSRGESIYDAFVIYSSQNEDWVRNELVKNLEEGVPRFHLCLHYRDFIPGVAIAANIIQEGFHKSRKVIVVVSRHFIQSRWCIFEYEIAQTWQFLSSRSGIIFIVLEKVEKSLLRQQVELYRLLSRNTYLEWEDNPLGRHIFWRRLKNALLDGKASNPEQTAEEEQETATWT
# [6] = target: T3, Toll-like receptor 4 (Mus musculus); test: Inhibition of TLR4 in BALB/c mouse BMDM assessed as downregulation of LPS-stimulated IL-12p40 level at 5 ug/ml preincubated for 18 hrs followed by LPS challenge measured after 24 hrs by ELISA relative to control; procedure, shortened: as §1
inhibition [1],inhibition [2],inhibition (TLR2/TLR6 (Mus musculus) [3]),inhibition (TLR2/TLR6 (Mus musculus) [4]),inhibition [5],inhibition [6],Structure (SMILES)
inactive,inactive,inactive,inactive,inactive,Active,O=S(=O)(CCN1CCCC1)Nc1ccc(F)cc1
inactive,inactive,inactive,inactive,inactive,inactive,O=S(=O)(CCN1CCOCC1)NCc1ccccc1
inactive,inactive,inactive,inactive,inactive,inactive,O=S(=O)(Cc1ccc(F)cc1)NCCN1CCOCC1
inactive,inactive,inactive,inactive,inactive,inactive,CN(C)CCCNS(=O)(=O)Cc1ccc(F)cc1
inactive,inactive,inactive,Active,inactive,inactive,CN(C)CCNS(=O)(=O)Cc1ccc(/C=C/c2ccccc2)cc1
inactive,inactive,inactive,Active,inactive,Active,COc1ccc2c(CS(=O)(=O)NCCN3CCOCC3)cc(=O)oc2c1
inactive,inactive,inactive,inactive,inactive,inactive,O=S(=O)(CCN1CCOCC1)Nc1ccccc1
inactive,inactive,inactive,inactive,inactive,inactive,O=[N+]([O-])c1ccc(CS(=O)(=O)NCCN2CCOCC2)cc1
Active,inactive,inactive,inactive,inactive,Active,COc1cccc(C(=O)NCCCN(C)C)c1
inactive,inactive,inactive,inactive,inactive,inactive,Cc1ccc(CS(=O)(=O)CCCN2CCCC2)cc1
inactive,inactive,inactive,Active,inactive,Active,C[N+](C)(C)CCOP(=O)(O)Cc1ccc(Br)cc1
inactive,inactive,inactive,inactive,inactive,Active,CN(C)CCN(C)CCS(=O)(=O)Nc1ccccc1
inactive,inactive,Active,inactive,inactive,inactive,O=S(=O)(CCCN1CCOCC1)Cc1ccc(Br)cc1
inactive,inactive,inactive,inactive,inactive,inactive,CN(C)CCNS(=O)(=O)Cc1ccc2ccccc2c1
inactive,inactive,inactive,inactive,inactive,inactive,Cc1ccc(CS(=O)(=O)NCCN(C)C)cc1
inactive,inactive,inactive,inactive,inactive,inactive,CN1CCN(CCS(=O)(=O)c2ccccc2)CC1
inactive,inactive,inactive,Active,inactive,inactive,CC[C@H](C)NCCS(=O)(=O)Cc1ccc(Br)cc1
inactive,inactive,inactive,inactive,inactive,inactive,CN(C)CCCNS(=O)(=O)Cc1ccccc1
inactive,inactive,inactive,inactive,inactive,inactive,CN(C)CCS(=O)(=O)NCc1ccccc1
Active,inactive,inactive,inactive,inactive,Active,CN(C)CCNC(=O)Cc1ccccc1
Active,Active,inactive,inactive,Active,inactive,O=S(=O)(CCN1CCCC1)NCc1ccc(F)cc1
inactive,inactive,inactive,inactive,inactive,inactive,O=S(=O)(Cc1ccccc1)NCCN1CCOCC1
Active,inactive,inactive,Active,inactive,Active,COc1cccc(C(=O)NCCN(C)C)c1
inactive,inactive,inactive,Active,inactive,inactive,CN(C)CCN(C)CCS(=O)(=O)Cc1ccc(F)cc1
